Laboratory results taken from ChEMBL document CHEMBL4610084, “Antibacterial and ATP Synthesis Modulating Compounds from Salvia tingitana” (2020).

What was measured:
Format in all cases: functional
[1] = tested on: Staphylococcus epidermidis; assay: Antibacterial activity against Methicillin-resistant Staphylococcus epidermidis MB165 after 24 hrs by microdilution assay; conditions: MB165, 24 h
In short: (§1)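 Broth microdilution MIC, run as in an earlier cited report. Strains are clinical isolates identified by standard methods and MALDI-TOF; E. faecalis MB19 and MB51 are Ligurian seawater isolates. Highest concentration tested was 128 μg/mL. MICs are given in μg/mL and μM, with oxacillin and vancomycin as reference antibiotics.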

Enterococcus faecium [2] = assay: Antibacterial activity against Enterococcus faecium MB152 after 24 hrs by microdilution assay; conditions: MB152, 24 h
In short: (§2)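 Broth microdilution MIC against clinical or seawater-isolated strains (identified by standard procedures and MALDI-TOF), with compound solutions and testing as in earlier work. MIC reported in μg/mL and μM.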

Enterococcus faecium [3] = assay: Antibacterial activity against Enterococcus faecium MB3 after 24 hrs by microdilution assay; conditions: MB3, 24 h; in short: as §2
Enterococcus faecalis [4] = assay: Antibacterial activity against Vancomycin resistant Enterococcus faecalis MB19 after 24 hrs by microdilution assay; conditions: MB19, 24 h; in short: as §1
Staphylococcus warneri = assay: Antibacterial activity against Methicillin-resistant Staphylococcus warneri MB74 after 24 hrs by microdilution assay; conditions: MB74, 24 h; in short: as §1
Enterococcus durans = assay: Antibacterial activity against Enterococcus durans MB113 after 24 hrs by microdilution assay; conditions: MB113, 24 h; in short: as §2
[5] = tested on: Staphylococcus epidermidis; assay: Antibacterial activity against Methicillin-resistant Staphylococcus epidermidis MB169 after 24 hrs by microdilution assay; conditions: MB169, 24 h; in short: as §1
[6] = tested on: Staphylococcus saprophyticus; assay: Antibacterial activity against Staphylococcus saprophyticus MB41 after 24 hrs by microdilution assay; conditions: MB41, 24 h; in short: as §2
Staphylococcus aureus [7] = assay: Antibacterial activity against Methicillin-resistant Staphylococcus aureus MB188 after 24 hrs by microdilution assay; conditions: MB188, 24 h; in short: as §1
Enterococcus faecalis [8] = assay: Antibacterial activity against Vancomycin resistant Enterococcus faecalis MB1 after 24 hrs by microdilution assay; conditions: MB1, 24 h; in short: as §1
Enterococcus gallinarum = assay: Antibacterial activity against Vancomycin resistant Enterococcus gallinarum MB111 after 24 hrs by microdilution assay; conditions: MB111, 24 h; in short: as §1
Staphylococcus aureus [9] = assay: Antibacterial activity against Methicillin-resistant Staphylococcus aureus MB18 after 24 hrs by microdilution assay; conditions: MB18, 24 h; in short: as §1
[10] = tested on: Enterococcus casseliflavus; assay: Antibacterial activity against Vancomycin resistant Enterococcus casseliflavus MB159 after 24 hrs by microdilution assay; conditions: MB159, 24 h; in short: as §1
Staphylococcus simulans = assay: Antibacterial activity against Staphylococcus simulans MB94 after 24 hrs by microdilution assay; conditions: MB94, 24 h; in short: as §2
[11] = tested on: Staphylococcus haemolyticus; assay: Antibacterial activity against Methicillin-resistant Staphylococcus haemolyticus MB115 after 24 hrs by microdilution assay; conditions: MB115, 24 h; in short: as §1
Enterococcus faecalis [12] = assay: Antibacterial activity against Enterococcus faecalis MB76 after 24 hrs by microdilution assay; conditions: MB76, 24 h; in short: as §1
Staphylococcus capitis = assay: Antibacterial activity against Methicillin-resistant Staphylococcus capitis MB71 after 24 hrs by microdilution assay; conditions: MB71, 24 h; in short: as §1
Staphylococcus hominis = assay: Antibacterial activity against Methicillin-resistant Staphylococcus hominis MB124 after 24 hrs by microdilution assay; conditions: MB124, 24 h; in short: as §1
Enterococcus faecium [13] = assay: Antibacterial activity against Enterococcus faecium MB2 after 24 hrs by microdilution assay; conditions: MB2, 24 h; in short: as §2
Enterococcus faecalis [14] = assay: Antibacterial activity against Vancomycin resistant Enterococcus faecalis MB51 after 24 hrs by microdilution assay; conditions: MB51, 24 h; in short: as §1
[15] = tested on: Staphylococcus lugdunensis; assay: Antibacterial activity against Staphylococcus lugdunensis MB96 after 24 hrs by microdilution assay; conditions: MB96, 24 h; in short: as §2
Enterococcus avium = assay: Antibacterial activity against Enterococcus avium MB119 after 24 hrs by microdilution assay; conditions: MB119, 24 h; in short: as §2

Compound | MIC [1] | MIC (Enterococcus faecium [2]) | MIC (Enterococcus faecium [3]) | MIC (Enterococcus faecalis [4]) | MIC (Staphylococcus warneri) | MIC (Enterococcus durans) | MIC [5] | MIC [6] | MIC (Staphylococcus aureus [7]) | MIC (Enterococcus faecalis [8]) | MIC (Enterococcus gallinarum) | MIC (Staphylococcus aureus [9]) | MIC [10] | MIC (Staphylococcus simulans) | MIC [11] | MIC (Enterococcus faecalis [12]) | MIC (Staphylococcus capitis) | MIC (Staphylococcus hominis) | MIC (Enterococcus faecium [13]) | MIC (Enterococcus faecalis [14]) | other results
COC(=O)[C@]1(C)CCC[C@@]2(C)[C@H]1CC[C@@](C)(O)[C@@H]2CC/C(C)=C/[C@H](O)[C@H]1OC(=O)C=C1C | > 128 mg/L | 286 µM | 143 µM | 143 µM | 143 µM | 286 µM | 286 µM | 286 µM | > 128 mg/L | 143 µM | 143 µM | 286 µM | 143 µM | > 128 mg/L | > 128 mg/L | 143 µM | 286 µM | 286 µM | 286 µM | 286 µM | MIC [15]: 286 µM; MIC (Enterococcus avium): 286 µM
COc1ccc(-c2cc(=O)c3c(OC)c(OC)c(OC)cc3o2)cc1OC [SINENSETIN] | > 128 mg/L | 172 µM | 344 µM | 344 µM | 344 µM | 344 µM | 344 µM | > 128 mg/L | 344 µM | 86 µM | 172 µM | > 128 mg/L | 172 µM | > 128 mg/L | > 128 mg/L | 344 µM | 344 µM | 344 µM | 344 µM | 172 µM | MIC [15]: > 128 mg/L; MIC (Enterococcus avium): 344 µM
COc1cc2oc(-c3ccc(O)cc3)cc(=O)c2c(O)c1OC [CIRSIMARITIN] | > 128 mg/L | 407 µM | 204 µM | 407 µM | > 128 mg/L | 407 µM | > 128 mg/L | > 128 mg/L | > 128 mg/L | 204 µM | 102 µM | > 128 mg/L | 407 µM | > 128 mg/L | > 128 mg/L | 407 µM | 407 µM | > 128 mg/L | 407 µM | 407 µM | MIC [15]: 407 µM; MIC (Enterococcus avium): 204 µM
CC1=CC(=O)O[C@@H]1[C@@H](O)/C=C(\C)CC[C@@H]1[C@@]2(C)CCC[C@@]3(C)C(=O)O[C@@H](C[C@@]1(C)O)[C@H]23 | 296 µM | 148 µM | 296 µM | 296 µM | 296 µM | 286 µM | > 128 mg/L | > 128 mg/L | > 128 mg/L | 148 µM | 148 µM | 296 µM | 296 µM | > 128 mg/L | 296 µM | 296 µM | 296 µM | > 128 mg/L | 296 µM | 296 µM | MIC [15]: > 128 mg/L; MIC (Enterococcus avium): 148 µM
COc1ccc(-c2cc(=O)c3c(OC)c(OC)c(OC)cc3o2)cc1 | > 128 mg/L | 195 µM | 195 µM | 195 µM | 390 µM | 195 µM | 390 µM | > 128 mg/L | > 128 mg/L | 195 µM | 195 µM | 390 µM | 390 µM | > 128 mg/L | > 128 mg/L | 390 µM | 390 µM | 390 µM | 390 µM | 390 µM | MIC [15]: > 128 mg/L; MIC (Enterococcus avium): 390 µM
COC(=O)[C@]1(C)CCC[C@@]2(C)[C@H]1[C@@H](O)C[C@@](C)(O)[C@@H]2CC/C(C)=C/[C@H](O)[C@H]1OC(=O)C=C1C | 276 µM | 138 µM | 276 µM | 276 µM | 138 µM | 138 µM | > 128 mg/L | > 128 mg/L | > 128 mg/L | 138 µM | 276 µM | 276 µM | 276 µM | > 128 mg/L | 276 µM | 276 µM | 276 µM | 138 µM | 276 µM | 138 µM | MIC [15]: > 128 mg/L; MIC (Enterococcus avium): 138 µM
COC1O[C@H]2C[C@@](C)(O)[C@H](CC/C(C)=C/CC3OC(=O)C=C3C)[C@@]3(C)CCC[C@]1(C)[C@H]23 (stereo not given in full) | 148 µM | 148 µM | 296 µM | 148 µM | 148 µM | 296 µM | 148 µM | 296 µM | 296 µM | 296 µM | 296 µM | 296 µM | 148 µM | 296 µM | 296 µM | 296 µM | 74.1 µM | 148 µM | 296 µM | 296 µM | MIC [15]: 296 µM; MIC (Enterococcus avium): 296 µM
COC(=O)[C@]1(C)CCC[C@]2(C)[C@H]3CCC(C)(/C=C/c4occc4C)O[C@]3(C)CC[C@H]21 (stereo not given in full) | 309 µM | > 128 mg/L | 309 µM | 309 µM | 309 µM | > 128 mg/L | 155 µM | 309 µM | > 128 mg/L | > 128 mg/L | 309 µM | 309 µM | 309 µM | > 128 mg/L | > 128 mg/L | 309 µM | 155 µM | 309 µM | 309 µM | 309 µM | MIC [15]: > 128 mg/L; MIC (Enterococcus avium): > 128 mg/L
Cc1onc(-c2ccccc2)c1C(=O)N[C@@H]1C(=O)N2[C@@H]1SC(C)(C)[C@@H]2C(=O)O [OXACILLIN] | 638 µM |  |  |  | 319 µM |  | 638 µM | 2.49 µM | 1280 µM |  |  | 638 µM |  | 0.62 µM | 39.9 µM |  | 638 µM | 39.9 µM |  |  | MIC [15]: 1.25 µM
CN[C@H](CC(C)C)C(=O)N[C@H]1C(=O)N[C@@H](CC(N)=O)C(=O)N[C@H]2C(=O)N[C@H]3C(=O)N[C@H](C(=O)N[C@H](C(=O)O)c4cc(O)cc(O)c4-c4cc3ccc4O)[C@H](O)c3ccc(c(Cl)c3)Oc3cc2cc(c3O[C@@H]2O[C@H](CO)[C@@H](O)[C@H](O)[C@H]2O[C@H]2C[C@](C)(N)[C@H](O)[C@H](C)O2)Oc2ccc(cc2Cl)[C@H]1O [VANCOMYCIN] |  | 177 µM | 88.3 µM | 22.1 µM |  | 0.69 µM |  |  |  | 22.1 µM | 11 µM |  | 2.76 µM |  |  | 88.3 µM |  |  | 1.38 µM | 44.2 µM | MIC (Enterococcus avium): 0.69 µM
CC1=CC(=O)O[C@@H]1C/C=C(\C)CC[C@@H]1[C@@]2(C)CCC[C@@](C)(CO)[C@@H]2[C@@H](O)C[C@@]1(C)O | > 128 mg/L | > 128 mg/L | > 128 mg/L | > 128 mg/L | > 128 mg/L | > 128 mg/L | > 128 mg/L | > 128 mg/L | > 128 mg/L | > 128 mg/L | > 128 mg/L | > 128 mg/L | > 128 mg/L | > 128 mg/L | > 128 mg/L | > 128 mg/L | > 128 mg/L | > 128 mg/L | > 128 mg/L | > 128 mg/L | MIC [15]: > 128 mg/L; MIC (Enterococcus avium): > 128 mg/L
